According to ChEMBL document CHEMBL3425479, “Discovery, synthesis, and molecular pharmacology of selective positive allosteric modulators of the δ-opioid receptor” (J Med Chem, 2015):
Calls of active or inactive are those of the source. The rule behind the calls is not given here.

Columns and labels:
[1] = target: T1, Delta-type opioid receptor (Homo sapiens, UniProt P41143); assay: Partial agonist activity at human delta opioid receptor expressed in CHO cells after 1 hr by [35S]GTPgammaS binding assay relative to SNC80; format: functional, cell-based
[2] = target: T1, Delta-type opioid receptor; conditions: CHO
[3] = target: T1, Delta-type opioid receptor; conditions: CHO; remark: listed apart in the source
[4] = target: T1, Delta-type opioid receptor; conditions: CHO; remark: listed apart in the source
[5] = target: T1, Delta-type opioid receptor; conditions: CHO; remark: listed apart in the source
[6] = target: T1, Delta-type opioid receptor; assay: Positive allosteric modulation of human delta opioid receptor-1 expressed in CHO cells assessed as potentiation of leu-enkephalin-induced response after 90 mins by beta-arrestin recruitment assay; format: cell-based
[7] = Solubility of the compound in phosphate buffered saline assessed as particulate matter formation at >1 uM by nephelometric analysis; format: physicochemical; conditions: buffer
[8] = Solubility of the compound in HBSS/HEPES/FBS assessed as particulate matter formation at >3 uM by nephelometric analysis; format: physicochemical; conditions: buffer
[9] = target: T1, Delta-type opioid receptor; conditions: CHO; remark: listed apart in the source
[10] = target: T1, Delta-type opioid receptor; conditions: CHO; remark: listed apart in the source
[11] = target: T1, Delta-type opioid receptor; conditions: CHO; remark: listed apart in the source
[12] = target: T1, Delta-type opioid receptor; conditions: CHO; remark: listed apart in the source
Mu-type opioid receptor = Mu-type opioid receptor (Homo sapiens, UniProt P35372); assay: Positive allosteric modulation of human mu opioid receptor-1 expressed in CHO cells assessed as potentiation of endomorphin 1-induced response after 90 mins by beta-arrestin recruitment assay; format: cell-based
CHO [13] = assay: Selectivity ratio of EC50 for human mu opioid receptor-1 expressed in CHO cells to EC50 for human delta opioid receptor-1 expressed in CHO cells; format: cell-based
In short: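 The δ/μ potency ratio is built from PAM-mode β-arrestin EC50 values in PathHunter CHO-OPRD1 and CHO-OPRM1 cells. […] Incubation was 90 min at room temperature with luminescence read-out.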

[14] = target: T1, Delta-type opioid receptor; assay: Agonist activity at human delta opioid receptor-1 expressed in CHO cells after 90 mins by beta-arrestin recruitment assay; format: cell-based
In short: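 PathHunter CHO cells (OPRD1 or OPRM1) plated overnight at 37 °C in F-12 with 10% FBS and 25 mM HEPES. […] Incubated 90 min at room temperature, then luminescence read 1 h after detection reagent.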

CHO [15] = assay: Induction of ERK2 phosphorylation in delta receptor deficient CHO cells; format: cell-based; conditions: Cricetulus griseus
In short: (§1)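 Parental CHO cells lacking δ receptor, test compound added alone. Cells serum-starved overnight in DMEM, then stimulated at 37 °C. Phospho-ERK1/2 measured in lysates by AlphaScreen SureFire. Basal in serum-free medium was set as 0% and 10% serum response as 100%.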

CHO [16] = assay: Induction of ERK1 phosphorylation in delta receptor deficient CHO cells; format: cell-based; conditions: Cricetulus griseus; in short: as §1
CHO [17] = assay: Effect on delta receptor deficient CHO cells assessed as inhibition of cAMP accumulation; format: functional, cell-based; conditions: Cricetulus griseus
In short: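 Parental CHO cells lacking δ receptor, test compound added alone. Cells in HBSS + 25 mM HEPES + 0.05% BSA, 2000 cells/well, with forskolin at 2 μM final. Incubated 45 min at rt. cAMP measured by TR-FRET (665/615 nm ratio) against a cAMP standard curve run alongside.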

Chain of Mu-type opioid receptor (P35372 whole entry): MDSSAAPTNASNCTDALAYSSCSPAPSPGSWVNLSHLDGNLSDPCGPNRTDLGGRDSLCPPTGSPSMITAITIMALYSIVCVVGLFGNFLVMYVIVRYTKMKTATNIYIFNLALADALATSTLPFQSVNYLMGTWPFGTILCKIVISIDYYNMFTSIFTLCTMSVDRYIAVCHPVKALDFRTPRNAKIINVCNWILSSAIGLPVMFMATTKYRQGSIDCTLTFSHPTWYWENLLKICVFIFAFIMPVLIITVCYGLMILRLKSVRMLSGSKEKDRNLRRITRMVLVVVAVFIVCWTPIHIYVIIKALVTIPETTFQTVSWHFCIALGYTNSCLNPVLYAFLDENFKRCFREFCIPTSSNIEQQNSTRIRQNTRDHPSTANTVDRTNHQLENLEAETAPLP
T1 sequence (P41143 whole entry): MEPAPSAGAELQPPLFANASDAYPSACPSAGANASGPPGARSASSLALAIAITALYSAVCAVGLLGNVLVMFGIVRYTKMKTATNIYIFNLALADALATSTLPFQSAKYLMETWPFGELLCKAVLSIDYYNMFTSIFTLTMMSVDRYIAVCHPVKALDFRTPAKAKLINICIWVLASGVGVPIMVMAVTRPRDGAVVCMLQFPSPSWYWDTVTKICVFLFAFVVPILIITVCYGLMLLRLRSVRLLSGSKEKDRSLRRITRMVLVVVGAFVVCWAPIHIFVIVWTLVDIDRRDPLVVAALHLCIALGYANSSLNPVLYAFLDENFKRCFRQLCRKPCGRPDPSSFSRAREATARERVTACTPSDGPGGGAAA

Structure (SMILES)	EC50 [6] [nM]	EC50 (Mu-type opioid receptor) [nM]	Emax (Mu-type opioid receptor) [%]	Ratio EC50 (CHO [13])	Activity [14]	further results
CN1CC[C@]2(c3cccc(O)c3)Cc3nc4ccccc4cc3C[C@H]2C1	–	–	–	–	–	Activity [1]: 84%; pKA [2]: 8.4; log(activity) [3]: 0.67; pKA [4]: 7.6; log(activity) [5]: 0.22
CC1(C)CC(=O)C2=C(C1)OC1=C(C(=O)CC(C)(C)C1)C2c1ccc(OCc2ccccc2Br)cc1	50	–	–	–	–	solubility [7]: Insoluble; solubility [8]: Insoluble
C=CCN1C[C@H](C)N([C@H](c2ccc(C(=O)N(CC)CC)cc2)c2cccc(OC)c2)C[C@H]1C	–	–	–	–	–	log(activity) [9]: 0.86; pKA [10]: 7.7; log(activity) [11]: 0.66; pKA [12]: 6.38; pKA [2]: 7.7; log(activity) [3]: 0.56; pKA [4]: 7.7; log(activity) [5]: 1.06
CC1(C)CC(=O)C2=C(C1)OC1=C(C(=O)CC(C)(C)C1)C2c1ccc(OCc2ccccc2F)cc1	100	–	–	–	–	–
CC1(C)CC(=O)C2=C(C1)OC1=C(C(=O)CC(C)(C)C1)C2c1ccc(OCc2ccccc2)cc1	–	6000	130	30	inactive	–
CC1(C)CC(=O)C2=C(C1)OC1=C(C(=O)CC(C)(C)C1)C2c1ccc(OCc2ccccc2S(C)(=O)=O)cc1	900	5000	42	6	inactive	–
Cc1cccc(COc2ccc(C3C4=C(CC(C)(C)CC4=O)OC4=C3C(=O)CC(C)(C)C4)cc2)c1	200	3000	120	15	inactive	–
CC1(C)CC(=O)C2=C(C1)OC1=C(C(=O)CC(C)(C)C1)C2c1ccc(OCc2cccc(F)c2)cc1	1000	7000	182	7	inactive	–
Cc1ccccc1COc1ccc(C2C3=C(CC(C)(C)CC3=O)OC3=C2C(=O)CC(C)(C)C3)cc1	–	–	–	–	–	Activity (CHO [15]): inactive; solubility [7]: Insoluble; solubility [8]: Insoluble; Activity (CHO [16]): inactive; Activity (CHO [17]): inactive
CC1(C)CC(=O)C2=C(C1)OC1=C(C(=O)CC(C)(C)C1)C2c1ccc(OCc2ccccc2OC(F)(F)F)cc1	300	2000	111	7	inactive	–
CC1(C)CC(=O)C2=C(C1)OC1=C(C(=O)CC(C)(C)C1)C2c1ccc(OCc2cccc(Cl)c2Cl)cc1	100	–	–	–	–	–
CC1(C)CC(=O)C2=C(C1)OC1=C(C(=O)CC(C)(C)C1)C2c1ccc(OCc2ccccc2Cl)cc1	300	> 10000	> 100	–	inactive	–
CC1(C)CC(=O)C2=C(C1)OC1=C(C(=O)CC(C)(C)C1)C2c1ccc(OCc2ccccc2OC(F)F)cc1	200	3000	80	15	inactive	–
CC1(C)CC(=O)C2=C(C1)OC1=C(C(=O)CC(C)(C)C1)C2c1ccc(OCc2ccccc2CO)cc1	1000	10000	112	10	inactive	–
Cc1ccc(COc2ccc(C3C4=C(CC(C)(C)CC4=O)OC4=C3C(=O)CC(C)(C)C4)cc2)cc1	300	4000	65	13	inactive	–
CC1(C)CC(=O)C2=C(C1)OC1=C(C(=O)CC(C)(C)C1)C2c1ccc(OCc2ccc(F)cc2)cc1	100	–	–	–	–	–
CC1(C)CC(=O)C2=C(C1)OC1=C(C(=O)CC(C)(C)C1)C2c1ccc(OCc2ccccc2C(F)(F)F)cc1	> 10000	> 10000	> 20	–	inactive	–
